Compound activity as filed in PubChem.
PRMT1 inh: PRMT1 methyltransferase inhibitors, primary screen, biochemical, fluorescence polarization. recombinant PRMT1, activity-based probe fluorescence polarization. inhibition, % at 2.79 µM. 1.3% of 370,000 active;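 active = inhibition above about 21% made by adding two undisclosed values, limit read from the data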
ATG4B inh: ATG4B protease inhibitors, primary screen, biochemical, fluorescence, uHTS; Cysteine protease ATG4B (Homo sapiens), Q9Y4P1; ATG4B cleavage of LC3-PLA2, NBD-HPC fluorescence, 1 h; inhibition, % at 8.33 µM; 0.51% of 340,000 active; AID 504462, 2011; in the data active = inhibition above about 40%
SIAE primary: human SIAE inhibitors, primary screen, biochemical, fluorescence polarization, FP-Rh probe, 1536-well HTS; SIAE FP-Rh probe binding; inhibition, % at 9.66 µM; 0.69% of 370,000 active;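 active = inhibition above a cutoff: mean of compounds within the control limits plus 3 SD of those, cut at about 17% in these data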;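 note: 0% = plate median of compound wells and 100% = probe without SIAE protein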
mABHD4 FP: ABHD4 inhibitors, primary screen, biochemical, fluorescence polarization, mouse; (Lyso)-N-acylphosphatidylethanolamine lipase (Mus musculus), Q8VD66; purified mABHD4, FP-Rh probe fluorescence polarization; inhibition, % at 8.92 µM; 0.54% of 370,000 active; AID 720543, 2013;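 active = inhibition exceeding the mean over every tested compound plus 3 SD, cut at about 30% in these data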;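 note: 0% = plate median of compound wells and 100% = S159A mutant with DMSO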
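assay system = mABHD4 protein | compound dosing = single nominal dose of 8.92 µM, 0.89% DMSO final | read-out basis = percent inhibition of probe binding, normalized to plate controls | schedule = Enzyme–compound pre-incubation 45 min, then probe 60 min, both 25 °C | detection = fluorescence polarization, excitation 525 nm, emission 598 nm, BODIPY TMR filters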
HTRA1 inhibitor: HTRA1 serine protease inhibitors, primary screen, biochemical, fluorescence polarization, HTS; recombinant HTRA1, FP-rhodamine activity-based probe; inhibition, % at 5.96 µM; AID 504803, 2011; 0.5% of 340,000 active; Q92743; in the data active = inhibition above about 36%;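 note: 0% = enzyme with DMSO and 100% = wells lacking enzyme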
Target sequence (Q92743 whole entry, looked up): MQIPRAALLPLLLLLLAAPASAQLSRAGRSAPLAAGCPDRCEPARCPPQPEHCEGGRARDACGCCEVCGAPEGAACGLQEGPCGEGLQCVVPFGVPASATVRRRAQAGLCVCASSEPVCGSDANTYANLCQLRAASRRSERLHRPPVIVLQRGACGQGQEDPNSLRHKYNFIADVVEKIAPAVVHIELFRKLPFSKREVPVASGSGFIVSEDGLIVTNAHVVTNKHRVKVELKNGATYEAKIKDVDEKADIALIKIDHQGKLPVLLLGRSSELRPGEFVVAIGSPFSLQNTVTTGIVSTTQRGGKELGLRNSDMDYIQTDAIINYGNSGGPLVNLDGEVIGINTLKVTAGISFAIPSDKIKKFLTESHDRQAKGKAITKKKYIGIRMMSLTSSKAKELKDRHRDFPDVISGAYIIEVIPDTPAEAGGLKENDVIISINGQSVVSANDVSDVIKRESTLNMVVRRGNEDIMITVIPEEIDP
TCR-CD3 inh: inhibitors of human TCR-CD3 interaction, primary screen, biochemical, fluorescence, TAMRA-labeled TCR probe. T-cell receptor (TCR). AID 651800, 2012. inhibition, % at 9.4 µM. 0.37% of 360,000 active; in the data active = inhibition above about 19%;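 note: recombinant mutant TCR 2C K166C tagged with TAMRA read by polarization; 0% = receptor in buffer alone and 100% = receptor with positive control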
PRMT1 inh conf: PRMT1 methyltransferase inhibitors, confirmation, biochemical, fluorescence polarization, triplicate; shares compounds with PRMT1 inh; recombinant His-PRMT1, activity-based probe fluorescence polarization; 42% of 3,300 active; inhibition, % at 2.79 µM;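 active = mean inhibition across replicates above the hit cutoff derived for the earlier primary screen, cut at about 22% in these data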
An asterisk follows results filed as active; / = no result shown. Hits are enriched below; roughly 2.9% of the tested compounds scored in any of these assays.

SMILES	PRMT1 inh	ATG4B inh	SIAE primary	mABHD4 FP	HTRA1 inhibitor	TCR-CD3 inh	PRMT1 inh conf
CCOC(=O)C1CCCN(C2CC(=O)N(c3ccc(C)c(C)c3)C2=O)C1 (configuration not stated)	46*	-11	-6	1	0	-3	4
Brc1ccccc1/C=N/Nc1ccc2ccccc2n1	0	-1	4	15	-17	-3	/
CC(CCC(=O)NN)C1CCC2C3CCC4CC(O)CCC4(C)C3CCC12C (configuration not stated)	0	0	-11	5	-21	4	/
Nc1[nH]c(C(=O)c2ccc(Br)cc2)c(-c2ccncc2)c1C(=O)NCCc1c[nH]c2ccccc12	2	/	8	20	/	5	/
CN(C)N1C(N)=C(C#N)C(c2ccccc2)C2=C1CCCC2=O (configuration not stated)	0	-1	2	-2	3	2	/
Cc1nn(C)cc1/C=N/NC(=S)Nc1ccccc1	39*	-4	6	1	8	0	4
Cc1ccc(/C=[N+](\[O-])c2ccccc2C)o1	30*	-2	2	0	3	-6	-3
Oc1ccc(CNc2cccnc2)c2cccnc12	39*	/	10	6	/	/	34*
CC1Cc2cc(S(=O)(=O)NCc3ccccc3)ccc2N1C(=O)C1CCC1 (configuration not stated)	-3	1	-2	3	-3	6	/
Cc1sc(NC(=S)NC(=O)c2ccco2)c(C#N)c1C	49*	26	-2	-6	-4	-7	3
S=c1cnc2ccccc2[nH]1	40*	-7	2	7	6	10	14
Cc1ccccc1OCC(=O)NN1C(=O)C2C3C=CC(O3)C2C1=O (configuration not stated)	15	-3	-1	-1	2	5	/
Fc1ccc(C2=Nc3cccc4cccc(c34)N2)cc1	5	20	3	9	0	5	/
O=C(O)CSC1CC(=O)N(c2ccc(F)cc2)C1=O (configuration not stated)	26*	/	-4	-10	-1	-2	1
COC(=O)CC1C(=O)NCCN1C(=O)CSc1nc2ccccc2s1 (configuration not stated)	36*	-12	5	-1	1	2	37*
CCc1ccc(N2C(=O)CC(N3CCC(C(=O)OC)CC3)C2=O)cc1 (configuration not stated)	44*	-7	0	1	-1	-7	-3
O=C(NC1=N[C@@]2(C=C3CCCCC3n3c(=O)n(-c4ccccc4)c(=O)n32)CN1Cc1ccccc1)c1ccccc1 (some centres not stated)	0	/	2	-4	/	/	/
N#Cc1nccnc1S(=O)(=O)c1cccs1	84*	4	-4	3	/	-1	82*
Cc1ccc(-c2c3c(nc4sc(C(N)=O)c(N)c24)CCCC3)o1	32*	23	3	18	5	-5	3
CCCc1cc(=O)[nH]c(SCc2ccc(Cl)cc2)n1	-2	9	5	-1	3	3	/
O=C(N/N=C/C=C/c1ccco1)c1cccnc1	39*	-8	7	13	12	8	10
Cc1ccc(S(=O)(=O)Cc2ccc(C(=O)N3CCN(c4cccc(C)c4C)CC3)o2)cc1	7	4	1	-8	-17	-5	/
COCCn1c(C)cc(C(=O)CSc2ccc(NC(C)=O)cc2)c1C	25*	-16	0	-1	-1	5	25*
COc1ccc2[nH]c(S(=O)Cc3ncc(C)c(OC)c3C)nc2c1 (configuration not stated)	34*	-2	-1	9	-2	-5	-4
COc1ccc(Cl)cc1NC(=S)N(CCCN1CCOCC1)Cc1cn(C)c2ccccc12	34*	-17	2	-1	-11	-4	37*
SMILES	PRMT1 inh	ATG4B inh	SIAE primary	mABHD4 FP	HTRA1 inhibitor	TCR-CD3 inh	PRMT1 inh conf
CN(C)CCn1nnnc1SCC1=C(C(=O)O)N2C(=O)[C@@H](NC(=O)Cc3csc(N)n3)[C@H]2SC1	46*	-7	4	6	4	13	9
Cc1cccc2c1CC(C)(C)N/C2=C\C(N)=O	45*	-1	14	-6	5	-4	45*
CC(C)N1CCCCC(NC(=O)c2c(F)cccc2F)C1=O (configuration not stated)	-5	/	1	-4	/	/	/
COC(=O)c1ccc2c(=O)n(CCN3CCOCC3)c(SCC(=O)Nc3ccccc3Cl)nc2c1	27*	-4	0	3	4	-1	48*
CN1C2=N[C@H](c3ccc(Br)cc3)CC(=O)N2/C(=C\c2ccccc2)[C@@H]1c1ccccc1	-4	/	-3	-3	/	/	/
CCC(=O)/C=C1\Sc2ccc(OC)cc2N1CC	52*	-2	0	-3	0	1	19
O=C(Nc1ccc(F)cc1)c1nc[nH]c1C(=O)Nc1ccccc1[N+](=O)[O-]	-2	3	-1	2	3	5	/
Cc1ccc(NC(=O)c2cc(N3C(=O)C=CC3=O)ccc2N2CCOCC2)cc1Cl	90*	-9	-18	4	-12	2	103*
O=S1(=O)c2ccc(N3CCCC3)cc2Oc2ccccc2CN1Cc1cn(Cc2cccc(F)c2)nn1	1	/	5	8	/	/	/
Cc1ccccc1/C=N/n1c(-c2cc(-c3ccccc3)n[nH]2)n[nH]c1=S	16	-8	1	3	-8	-2	/
COc1ccccc1OCC(=O)N/N=C/c1cccc2cccnc12	-1	-6	-4	-1	0	-11	/
CCn1c(SCC(=O)c2ccccc2)nc2sc3c(c2c1=O)CCN(C)C3	55*	-5	-5	6	-14	-2	14
CN(C)CCCN(C(=O)CCOc1ccccc1)c1nc2c(F)cccc2s1	31*	1	-1	4	1	4	4
C[C@H]1COc2cc(Br)ccc2S(=O)(=O)N1Cc1cn(Cc2ccc(F)cc2)nn1	0	/	2	2	/	/	/
CCOc1ccccc1N1CSC2=C(C#N)C(c3c(OC)ccc4ccccc34)CC(=O)N2C1 (configuration not stated)	49*	-2	3	26	-1	-5	70*
CN(Cc1c(F)cccc1Cl)C(=O)c1ccc(NC(=O)CC2SC(N3CCCC3)=NC2=O)cc1 (configuration not stated)	101*	-8	0	-1	-3	8	2
